The text below walks through data of PMC2752669 (Biochemistry, 2009).

Ends that are not written are not given here.

Data set [1] has as its system hp-AS (RNA, rRNA) GGCGUCACACCUUCGGGUGAAGUCGCC
Description: ESI-MS titration. To be noted: NH4+ 100 mM; apparent; 100 mM NH4OAc, 50% 2-propanol, pH 6.7, 25 °C.

Data set [2] concerns A-site RNA hp-AS-pwk annealed to 5'-biotin-DNA. Description: Peptide bead ELISA assay, hp-AS-pwk. Type of data set: binding, E. coli. Conditions: 1 μM biotin-tagged RNA, 4 days, 4 °C; anti-biotin-alkaline phosphatase, BCIP. In outline:
(§1)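 Peptide beads washed, blocked overnight at 4 °C, then incubated 4 days at 4 °C with 1 μM biotin-tagged RNA (fresh RNA added daily) in HEPES-KOH pH 7.5/100 mM KCl/5 mM MgCl2 buffer. Buffer-only beads served as background. Detection: anti-biotin–alkaline phosphatase (1:8000, 1 h, room temperature), then BCIP (0.165 μg/μl, pH 9.5) overnight at 4 °C.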

Data set [3] has as its system helix 17 (h17) RNA from 16S rRNA. Briefly: Peptide bead ELISA assay, h17 control. The data set is classed as binding. To be noted: biotin-tagged h17, 4 days, 4 °C; anti-biotin-alkaline phosphatase, BCIP. In outline: as §1
Data set [4] has as its system A-site RNA hairpin hp-AS (bacterial 16S rRNA). Briefly: Isothermal titration calorimetry of peptide into hp-AS. The data set is classed as binding, E. coli. Conditions: 10 mM potassium phosphate, 100 mM KCl, pH 7.2, 10 °C; average of three independent experiments. The method in brief:
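RNA and test peptide were dialysed against water, dried, redissolved in buffer and degassed at 5 °C for 7 min. After a 2 μl preliminary injection, which was discarded, 20 μl injections of peptide (250–600 μM) went into hp-AS RNA (20–40 μM), spaced 300 s. Heats of peptide dilution into buffer without RNA were subtracted.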

The test system is the same in data set [5]. Briefly: ESI-MS binding to hp-AS. The arrangement: species or system E. coli. Conditions: 1 μM RNA. The method in brief: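 Hairpin RNA renatured in 100 mM NH4OAc (pH 6.7). 1 μM RNA mixed with peptide (0–375 μM), room temperature, 10 min, in 50% 2-propanol/100 mM NH4OAc pH 6.7, then ESI-MS. Fraction bound taken from summed complex versus free-RNA peak intensities. Salt series: 34 μM peptide at 30–200 mM NH4OAc. pH series: 34 μM peptide, 100 mM NH4OAc, pH 5.0–7.6.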

The next data set concerns A-site RNA over TAR RNA. Description: ESI-MS competition, A-site RNA versus TAR RNA. To be noted: data not shown. The data set is classed as binding.
In data set [6] the test system is A-site RNA hairpin hp-AS (bacterial 16S rRNA). Briefly: Enzymatic. To be noted: 5 to 120 μM peptide, pH 7.2, 37 °C. The data set is classed as binding, E. coli. In outline:
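3′-32P-pCp-labelled hp-AS (1 μl, 250,000 cpm) preincubated with test peptide (0–120 μM) in 10 mM Tris-HCl pH 7.2, 15 mM NaCl, 1 mM EDTA, 37 °C, 1.5 h. RNase A (1 μl, 0.002 U/μl) was added to 5 μl final for 30 min at 37 °C, quenched on dry ice, formamide-denatured and gel-resolved beside an alkaline-hydrolysis ladder. Fraction bound versus peptide was curve-fitted for Kd; two independent experiments.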

Data set [7] concerns E. coli S30 extract translation system. Briefly: In vitro translation inhibition. Type of data set: biochemical. In outline: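 E. coli S30 extract for circular DNA, with pBESTluc plasmid carrying firefly luciferase. Amino acids, S30 premix and increasing peptide concentrations in 50 μl, 37 °C for 1–2 h. Quenched on ice 5 min, luciferase reagent added, luminescence read. Background from a sample without DNA template.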

For another data set, the system named is other RNA targets. Description: Preliminary in vitro solution binding studies.
For data set [8], the target named is T1, HPVHHYQ peptide on beads.
T1 chain: HPVHHYQ
Briefly: bead ELISA.

Data set [9] concerns the target T2, LPLTPLP peptide on beads.
T2 chain: LPLTPLP
Briefly: bead ELISA.

For data set [10], the target named is T2, LPLTPLP peptide on beads. Description: bead fluorescence.
Data set [11] has as its target T3, HPVHHYQ-NH2 peptide.
T3 chain: HPVHHYQ-NH2
Description: RNase A footprinting.

Data set [12] concerns the target T3, HPVHHYQ-NH2 peptide. Briefly: ITC.
For data set [13], the target named is T3, HPVHHYQ-NH2 peptide. Description: RNase A footprinting.
Data set [14] addresses T1, HPVHHYQ peptide on beads. Description: bead fluorescence.

As to H-HPVHHYQ-NH2, in data set [1], the Kd was determined as 29 ± 2 µM.
With HPVHHYQ, in data set [2], the “Bead ELISA response with A-site RNA” value was “much stronger response than LPLTPLP”. Also, the “Bead ELISA binding to h17” value in data set [3] is listed as “No binding was observed”.
Regarding HPVHHYQ-NH2, in data set [4], the “Enthalpy ΔH” value was -0.56 ± 0.05 kcal/mol and the “Entropy −TΔS” value was -6.5 ± 0.3 kcal/mol. In addition, the “Effect of pH on ratio of free RNA to RNA-peptide complexes” value in [5] (pH 5.0 to 7.6, 100 mM NH4OAc, 50% IPA, 34 μM peptide, data not shown) is on record as “no significant change”. Also, the Kd in [5] (read-out: Apparent dissociation constant (ESI-MS), 0–375 μM peptide, 100 mM NH4OAc, pH 6.7, 50% 2-propanol, 25 °C, 10 min, average of three independent experiments) was 29 ± 2 µM. In addition, the “Preference for A-site RNA over TAR RNA” value with A-site RNA over TAR RNA is “five-fold preference for the A-site RNA over TAR RNA”. For the same molecule, in [6], the “Residues protected from RNase A cleavage” value was “residues G1494 and U1495 are protected by the peptide”; the “Residues with enhanced RNase A cleavage” value is “enhanced at residues A1492 and A1493”. Moreover, in data set [7] (34 μM peptide, 37 °C, 1–2 h), the “Inhibition of in vitro protein synthesis” value is given as “no inhibition was observed”. Besides, the “Remaining (luciferase) enzyme activity” value in [7] (620 μM peptide, 37 °C, 1–2 h) was “approximately 50%”. In [7] (in vitro translation inhibition), the “IC50 compared with neomycin” value was “high compared with the known antibiotic neomycin”.
As to LPLTPLP, the “Bead ELISA response with A-site RNA” value in [2] is recorded as “bind to the A-site RNA”. The “Bead ELISA binding to h17” value in data set [3] is given as “No binding was observed”. Further, in the data set with other RNA targets, the “Binding to other RNA targets” value is “binds to other RNA targets”.

B1: h17 annealed to 5'-biotin-DNA (mixed)
RNA: GGCGGGGAGGAAGGGAGUAAAGUUAAUACCUUUGCUCAUUGACGUUACCCGCCGGUGCGGAUGGCGAUUGCU
DNA: AGCAATCGCCATCCGCACC
B1: the binding result with HPVHHYQ peptide on beads [8] and in the data set with LPLTPLP peptide on beads [9] was “no binding” each time.
As to GGCGUCACACCUUCGGGUGAAGUCGCC (structured_RNA) [F-hp-AS], in the data set with LPLTPLP peptide on beads [10], the binding result was “binds”.
For GGCGUCACACCUUCGGGUGAAGUCGCC (structured_RNA) [hp-AS], the values for the Kd in the data set with HPVHHYQ-NH2 peptide [11], in the data set with HPVHHYQ-NH2 peptide [12] and with HPVHHYQ-NH2 peptide [13] were 18 ± 4 µM, 2 ± 0.4 µM and 16 ± 4 µM, respectively.
GGCAGAUCUCAGCCUGGGAGCUGUCUGCC (structured_RNA) [F-TAR]: the binding result in the data set with HPVHHYQ peptide on beads [14] and with LPLTPLP peptide on beads [10] was “no binding” throughout.
As for GGCGUCGCUACUUCGGUAAAAGUCGCC (structured_RNA) [F-human-hp-AS], the binding result in the data set with HPVHHYQ peptide on beads [14] and with LPLTPLP peptide on beads [10] was “no binding” throughout.
